Results from ChEMBL document CHEMBL1153436, “2-Pyridyl P1'-substituted symmetry-based human immunodeficiency virus protease inhibitors (A-792611 and A-790742) with potential for convenient dosing and reduced side effects” (J Med Chem, 2009).

How the values were obtained:
[1] = test system: Human immunodeficiency virus 1; assay: Antiviral activity against HIV1 bearing protease gene with A17 mutation infected in human MT4 cells after 5 days by MTT assay; format: functional, organism-based; settings: Human immunodeficiency virus 1, MT4, 120 h
Summary of the method: (§1)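 HIV-1 A17 mutant clone carrying protease mutations L10F, V32I, M46I, I47V, Q58E and I84V, generated by in vitro serial passage under LPV/RTV. EC50 was determined in MT-4 cells. Wild-type reference strain was HIV-1 pNL4-3.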

Serum [2] = assay: Drug level in Gunn rat serum at 250 mg/kg coadministered with ritonavir measured on day 1; format: ADME, organism-based; set-up: dose 250 mg/kg; settings: in vivo
Summary of the method: (§2)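 Gunn rats (n = 8-10 per arm) dosed orally with compound in 5% ethanol/95% propylene glycol with p-toluenesulfonic acid, together with 50 mg/kg RTV. Plasma was sampled 4 h after the first and second doses. Drug was measured by HPLC and bilirubin […]. Change in bilirubin (mg/dL) reported as mean with SD.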

Rattus norvegicus [3] = assay: Toxicity in Gunn rat assessed as unconjugated-bilirubin level at 250 mg/kg coadministered with ritonavir measured on day 1; format: organism-based; set-up: dose 250 mg/kg; settings: in vivo; summary of the method: as §2
[4] = test system: Human immunodeficiency virus 1; assay: Antiviral activity against wild-type HIV1 pNL4-3 infected in human MT4 cells after 5 days by MTT assay in presence of 50% human serum; format: functional, organism-based; settings: Human immunodeficiency virus 1, MT4, 120 h
[5] = test system: Human immunodeficiency virus 1; assay: Fold resistance, ratio of EC50 for HIV1 bearing protease gene with A17 mutation to EC50 for wild-type HIV1 pNL4-3; format: functional; summary of the method: as §1
[6] = test system: Human immunodeficiency virus 1; assay: Antiviral activity against wild-type HIV1 pNL4-3 infected in human MT4 cells after 5 days by MTT assay; format: functional, organism-based; settings: Human immunodeficiency virus 1, MT4, 120 h
Cytochrome P450 1A2 = target: T1, Cytochrome P450 1A2 (Homo sapiens, UniProt P05177); assay: Inhibition of CYP1A2 assessed as phenacetin O-deethylation; format: ADME
T1 sequence (P05177 whole entry): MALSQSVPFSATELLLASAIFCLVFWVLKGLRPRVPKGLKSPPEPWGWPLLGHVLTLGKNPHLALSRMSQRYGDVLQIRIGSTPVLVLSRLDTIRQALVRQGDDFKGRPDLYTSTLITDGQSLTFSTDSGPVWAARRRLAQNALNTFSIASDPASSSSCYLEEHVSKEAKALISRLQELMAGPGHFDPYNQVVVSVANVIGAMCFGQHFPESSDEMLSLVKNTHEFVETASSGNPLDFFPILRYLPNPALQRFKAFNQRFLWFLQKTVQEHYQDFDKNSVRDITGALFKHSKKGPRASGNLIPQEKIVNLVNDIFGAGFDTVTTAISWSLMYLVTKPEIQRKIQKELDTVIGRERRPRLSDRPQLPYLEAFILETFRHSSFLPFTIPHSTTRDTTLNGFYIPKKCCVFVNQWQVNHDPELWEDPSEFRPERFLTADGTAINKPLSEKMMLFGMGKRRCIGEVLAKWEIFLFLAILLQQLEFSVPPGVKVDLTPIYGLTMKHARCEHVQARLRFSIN
Summary of the method: (§3)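 CYP inhibition in vitro, with probe reactions of phenacetin O-deethylation (CYP1A2), tolbutamide hydroxylation (CYP2C9), S-mephenytoin hydroxylation (CYP2C19) and dextromethorphan O-demethylation (CYP2D6). Reported as IC50 in µM.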

[7] = test system: Human immunodeficiency virus 1; assay: Antiviral activity against HIV1 bearing protease gene with B26 mutation infected in human MT4 cells after 5 days by MTT assay; format: functional, organism-based; settings: Human immunodeficiency virus 1, MT4, 120 h
Cathepsin D = Cathepsin D (Homo sapiens, UniProt P07339); assay: Inhibition of cathepsin D
Chain of Cathepsin D (P07339 65-162 limits assumed): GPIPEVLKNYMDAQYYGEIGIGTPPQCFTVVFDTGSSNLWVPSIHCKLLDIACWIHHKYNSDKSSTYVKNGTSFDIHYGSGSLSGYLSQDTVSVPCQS
Chain of Cathepsin D (P07339 169-412 limits assumed): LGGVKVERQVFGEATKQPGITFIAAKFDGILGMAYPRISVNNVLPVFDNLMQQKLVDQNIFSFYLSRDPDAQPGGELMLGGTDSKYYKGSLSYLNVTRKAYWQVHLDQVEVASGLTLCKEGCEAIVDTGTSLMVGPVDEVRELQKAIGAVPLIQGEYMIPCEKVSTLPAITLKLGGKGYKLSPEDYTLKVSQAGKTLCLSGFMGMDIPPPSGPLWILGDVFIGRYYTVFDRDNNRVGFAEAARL

Serum [8] = assay: Drug level in Gunn rat serum at 125 mg/kg coadministered with ritonavir measured on day 1; format: ADME, organism-based; set-up: dose 125 mg/kg; settings: in vivo; summary of the method: as §2
Serum [9] = assay: Drug level in Gunn rat serum at 125 mg/kg coadministered with ritonavir measured on day 2; format: ADME, organism-based; set-up: dose 125 mg/kg; settings: in vivo; summary of the method: as §2
[10] = Inhibition of HIV protease; set-up: species or system Human immunodeficiency virus
[11] = AUC in Sprague-Dawley rat at 5 mg/kg, po in presence of ritonavir; format: ADME, organism-based; set-up: dose 5 mg/kg, route oral; settings: plasma
Summary of the method: (§4)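 Male Sprague-Dawley-derived rats (n = 3) dosed iv or by oral gavage with 5 mg/mL solutions in 5% dextrose containing 20% ethanol, 30% propylene glycol and methanesulfonic acid equivalents. Plasma was sampled at 10 time points over 8 h, extracted into ethyl acetate/hexane and analysed by reversed-phase HPLC with internal standard. AUC in µg·h/mL.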

Rattus norvegicus [12] = assay: Toxicity in Gunn rat assessed as unconjugated-bilirubin level at 125 mg/kg coadministered with ritonavir measured on day 1; format: organism-based; set-up: dose 125 mg/kg; settings: in vivo; summary of the method: as §2
[13] = Cmax in dog at 5 mg/kg, po coadministered with 5 mg/kg ritonavir; format: ADME, organism-based, Canis lupus familiaris; set-up: dose 5 mg/kg, route oral; settings: in vivo
Summary of the method: (§5)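 Male and female beagle dogs (n = 3) given oral gavage doses formulated as 5 mg/mL solutions in 5% dextrose with 20% ethanol, 30% propylene glycol and methanesulfonic acid, alone or with RTV (2.5 or 5 mg/kg). Plasma was taken at 12 time points over 12 h, extracted with ethyl acetate/hexane and analysed by reversed-phase HPLC with internal standard. AUC in µg·h/mL; Cmax and C12h in µg/mL.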

[14] = Cmax in dog at 5 mg/kg, po; format: ADME, organism-based, Canis lupus familiaris; set-up: dose 5 mg/kg, route oral; settings: in vivo; summary of the method: as §5
[15] = Cmax in dog at 5 mg/kg, po coadministered with 2.5 mg/kg ritonavir; format: ADME, organism-based, Canis lupus familiaris; set-up: dose 5 mg/kg, route oral; settings: in vivo; summary of the method: as §5
[16] = AUC in dog at 5 mg/kg, po coadministered with 2.5 mg/kg ritonavir; format: ADME, organism-based, Canis lupus familiaris; settings: plasma; summary of the method: as §5
[17] = Solubility at pH 7.4; format: physicochemical; settings: buffer
Summary of the method: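 Solubility measured in µg/mL at pH 7.4 and 25 °C.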

[18] = Oral bioavailability in Sprague-Dawley rat at 5 mg/kg; format: ADME, organism-based; settings: in vivo; summary of the method: as §4
Cytochrome P450 2C9 = Cytochrome P450 2C9 (Homo sapiens, UniProt P11712); assay: Inhibition of CYP2C9 assessed as Tolbutamide hydroxylation; format: ADME; summary of the method: as §3
Chain of Cytochrome P450 2C9 (P11712 whole entry): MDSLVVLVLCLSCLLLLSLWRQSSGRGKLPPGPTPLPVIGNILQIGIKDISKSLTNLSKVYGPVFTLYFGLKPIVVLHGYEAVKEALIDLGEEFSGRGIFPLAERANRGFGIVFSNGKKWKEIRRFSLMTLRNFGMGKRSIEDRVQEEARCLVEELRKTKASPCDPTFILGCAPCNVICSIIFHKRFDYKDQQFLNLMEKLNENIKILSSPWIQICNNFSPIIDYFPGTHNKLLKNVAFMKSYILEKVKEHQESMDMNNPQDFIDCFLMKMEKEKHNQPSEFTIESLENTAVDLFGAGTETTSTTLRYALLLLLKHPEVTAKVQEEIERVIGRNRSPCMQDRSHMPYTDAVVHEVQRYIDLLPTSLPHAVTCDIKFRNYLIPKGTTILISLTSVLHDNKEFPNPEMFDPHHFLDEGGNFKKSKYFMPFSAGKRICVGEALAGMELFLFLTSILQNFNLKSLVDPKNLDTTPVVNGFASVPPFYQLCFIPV

[19] = AUC in Sprague-Dawley rat at 5 mg/kg, po; format: ADME, organism-based; set-up: dose 5 mg/kg, route oral; settings: plasma; summary of the method: as §4
[20] = Half life in Sprague-Dawley rat at 5 mg/kg, iv; format: ADME, organism-based; set-up: dose 5 mg/kg, route intravenous; settings: in vivo; summary of the method: as §4
[21] = Concentration of drug after 12 hrs in dog at 5 mg/kg, po coadministered with 5 mg/kg ritonavir; format: ADME, organism-based, Canis lupus familiaris; settings: in vivo, read-out: Drug uptake; summary of the method: as §5
[22] = AUC in dog at 5 mg/kg, po coadministered with 5 mg/kg ritonavir; format: ADME, organism-based, Canis lupus familiaris; settings: plasma; summary of the method: as §5
Cytochrome P450 2D6 = Cytochrome P450 2D6 (Homo sapiens, UniProt P10635); assay: Inhibition of CYP2D6 assessed as dextromethorphan O-demethylation; format: ADME; summary of the method: as §3
Chain of Cytochrome P450 2D6 (P10635 whole entry): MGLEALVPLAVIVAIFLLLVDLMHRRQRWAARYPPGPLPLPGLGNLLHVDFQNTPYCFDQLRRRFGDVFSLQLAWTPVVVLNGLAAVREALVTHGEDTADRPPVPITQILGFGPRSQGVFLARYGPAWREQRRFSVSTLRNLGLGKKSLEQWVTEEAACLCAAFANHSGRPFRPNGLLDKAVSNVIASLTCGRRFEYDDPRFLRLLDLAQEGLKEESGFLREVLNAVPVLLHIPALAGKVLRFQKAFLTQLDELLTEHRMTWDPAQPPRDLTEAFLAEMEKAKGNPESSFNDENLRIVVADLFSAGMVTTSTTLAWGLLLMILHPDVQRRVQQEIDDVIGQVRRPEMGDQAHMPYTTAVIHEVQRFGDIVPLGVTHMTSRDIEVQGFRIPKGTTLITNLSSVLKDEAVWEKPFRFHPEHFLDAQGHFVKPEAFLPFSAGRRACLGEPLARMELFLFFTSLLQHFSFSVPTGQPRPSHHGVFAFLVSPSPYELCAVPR

Cytochrome P450 3A4 = Cytochrome P450 3A4 (Homo sapiens, UniProt P08684); assay: Inhibition of CYP3A4 assessed as midazolam 1'- hydroxylation; format: ADME
Chain of Cytochrome P450 3A4 (P08684 whole entry): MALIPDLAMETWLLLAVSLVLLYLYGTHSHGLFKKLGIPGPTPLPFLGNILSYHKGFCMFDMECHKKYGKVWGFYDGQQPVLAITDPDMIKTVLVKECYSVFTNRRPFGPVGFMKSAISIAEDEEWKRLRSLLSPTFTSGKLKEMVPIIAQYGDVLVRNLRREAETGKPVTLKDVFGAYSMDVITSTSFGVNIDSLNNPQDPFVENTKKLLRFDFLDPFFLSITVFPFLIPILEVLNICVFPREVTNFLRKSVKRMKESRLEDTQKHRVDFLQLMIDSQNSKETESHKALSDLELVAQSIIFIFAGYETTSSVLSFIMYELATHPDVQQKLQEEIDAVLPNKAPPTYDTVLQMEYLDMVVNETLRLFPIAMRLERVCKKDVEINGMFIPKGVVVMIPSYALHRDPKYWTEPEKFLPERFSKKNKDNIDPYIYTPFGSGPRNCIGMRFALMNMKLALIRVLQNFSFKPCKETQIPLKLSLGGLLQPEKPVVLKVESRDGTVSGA
Summary of the method: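 CYP3A4 inhibition was measured as midazolam 1′-hydroxylation and expressed as Ki in nM.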

Rattus norvegicus [23] = assay: Toxicity in Gunn rat assessed as unconjugated-bilirubin level at 125 mg/kg coadministered with ritonavir measured on day 2; settings: in vivo
[24] = Inhibition of human pepsin
[25] = Protein binding in human plasma by equilibrium dialysis; format: ADME, cell-free; settings: read-out: PB (converted)
Summary of the method: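 Percentage bound in human plasma, determined by equilibrium dialysis.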

[26] = Clearance in Sprague-Dawley rat at 5 mg/kg, iv; format: ADME, organism-based; set-up: dose 5 mg/kg, route intravenous; settings: in vivo; summary of the method: as §4
Renin = target: T2, Renin (Homo sapiens, UniProt P00797); assay: Inhibition of renin
T2 sequence (P00797 whole entry): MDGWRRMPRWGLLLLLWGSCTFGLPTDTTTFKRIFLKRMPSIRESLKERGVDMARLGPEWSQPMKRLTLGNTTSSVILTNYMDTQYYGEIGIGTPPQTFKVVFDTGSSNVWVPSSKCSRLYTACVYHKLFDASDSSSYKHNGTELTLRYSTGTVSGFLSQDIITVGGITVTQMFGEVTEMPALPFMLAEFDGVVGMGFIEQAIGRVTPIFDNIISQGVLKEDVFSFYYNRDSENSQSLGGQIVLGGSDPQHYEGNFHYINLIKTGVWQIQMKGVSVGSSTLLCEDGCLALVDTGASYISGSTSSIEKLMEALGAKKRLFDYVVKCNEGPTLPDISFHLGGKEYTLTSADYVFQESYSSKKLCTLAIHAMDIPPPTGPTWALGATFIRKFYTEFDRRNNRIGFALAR

[27] = AUC in dog at 5 mg/kg, po; format: ADME, organism-based, Canis lupus familiaris; set-up: dose 5 mg/kg, route oral; settings: plasma; summary of the method: as §5
Cytochrome P450 2C19 = Cytochrome P450 2C19 (Homo sapiens, UniProt P33261); assay: Inhibition of CYP2C19 assessed as S-mephenytion hydroxylation; format: ADME; summary of the method: as §3
Chain of Cytochrome P450 2C19 (P33261 whole entry): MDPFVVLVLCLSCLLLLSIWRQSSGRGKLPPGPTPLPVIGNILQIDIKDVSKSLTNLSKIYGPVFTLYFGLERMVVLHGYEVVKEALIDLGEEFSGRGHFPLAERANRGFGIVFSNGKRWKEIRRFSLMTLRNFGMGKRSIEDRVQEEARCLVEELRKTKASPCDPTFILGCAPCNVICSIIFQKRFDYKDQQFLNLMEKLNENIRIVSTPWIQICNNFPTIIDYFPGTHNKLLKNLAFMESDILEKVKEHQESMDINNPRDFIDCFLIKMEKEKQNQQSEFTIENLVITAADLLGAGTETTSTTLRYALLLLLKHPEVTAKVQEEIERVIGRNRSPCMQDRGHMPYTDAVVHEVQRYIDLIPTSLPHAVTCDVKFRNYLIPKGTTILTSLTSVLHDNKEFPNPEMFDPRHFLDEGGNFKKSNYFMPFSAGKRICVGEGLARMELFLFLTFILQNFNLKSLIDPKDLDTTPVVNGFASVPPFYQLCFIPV

[28] = Concentration of drug after 12 hrs in dog at 5 mg/kg, po coadministered with 2.5 mg/kg ritonavir; format: ADME, organism-based, Canis lupus familiaris; settings: in vivo, read-out: Drug uptake; summary of the method: as §5
[29] = test system: Human immunodeficiency virus 1; assay: Antiviral activity against HIV1 bearing protease gene with P25 mutation infected in human MT4 cells after 5 days by MTT assay; format: functional, organism-based; settings: Human immunodeficiency virus 1, MT4, 120 h

COC(=O)N[C@H](C(=O)N[C@@H](Cc1ccc(-c2ccccn2)cc1)C[C@H](O)[C@H](Cc1ccccc1)NC(=O)[C@@H](N1CCN(Cc2cccc(C)n2)C1=O)C(C)(C)C)C(C)(C)C
EC50 [1]: 15 nM
Drug uptake (Serum [2]): 5.83 µg/mL
Activity (Rattus norvegicus [3]): 0.233 mg/dL
EC50 [4]: 62 nM
Ratio EC50 [5]: 1
EC50 [6]: 13 nM

COC(=O)N[C@H](C(=O)N[C@@H](Cc1ccc(-c2ccccn2)cc1)C[C@H](O)[C@H](Cc1ccccc1)NC(=O)[C@@H](N1CCN(Cc2ccccc2)C1=O)C(C)(C)C)C(C)(C)C
EC50 [1]: 22 nM
IC50 (Cytochrome P450 1A2): > 10000 nM
EC50 [7]: 140 nM
Ki (Cathepsin D): 4300 nM
Drug uptake (Serum [8]): 2.45 µg/mL
Drug uptake (Serum [9]): 5.33 µg/mL
Ki [10]: 0.015 nM
AUC [11]: 3500 ng·h/mL
Activity (Rattus norvegicus [12]): 0.144 mg/dL
Cmax [13]: 5890 ng/mL
Cmax [14]: 170 ng/mL
Cmax [15]: 3910 ng/mL
AUC [16]: 19000 ng·h/mL
solubility [17]: < 0.15 µg/mL
bioavailability [18]: 3.4%
IC50 (Cytochrome P450 2C9): > 10000 nM
AUC [19]: 150 ng·h/mL
half-life [20]: 1 h
concentration at 12 h [21]: 924 ng/mL
EC50 [4]: 12 nM
AUC [22]: 41900 ng·h/mL
IC50 (Cytochrome P450 2D6): > 10000 nM
Ki (Cytochrome P450 3A4): 18 nM
Activity (Rattus norvegicus [23]): 0.133 mg/dL
Ki [24]: 177000 nM
fraction unbound [25]: 0.0034
clearance [26]: 19.2 mL/min/kg
Ki (Renin): > 4000 nM
AUC [27]: 210 ng·h/mL
IC50 (Cytochrome P450 2C19): > 10000 nM
concentration at 12 h [28]: 68 ng/mL
Ratio EC50 [5]: 11
EC50 [29]: 103 nM
EC50 [6]: 2 nM

COC(=O)N[C@H](C(=O)N[C@@H](Cc1ccccc1)[C@@H](O)CN(Cc1ccc(-c2ccccn2)cc1)NC(=O)[C@@H](NC(=O)OC)C(C)(C)C)C(C)(C)C [ATAZANAVIR]
EC50 [1]: 250 nM
EC50 [7]: 74 nM
EC50 [29]: 298 nM
EC50 [6]: 3 nM

Cc1cccc(C)c1OCC(=O)N[C@@H](Cc1ccccc1)[C@@H](O)C[C@H](Cc1ccccc1)NC(=O)[C@H](C(C)C)N1CCCNC1=O [LOPINAVIR]
EC50 [1]: 1060 nM
EC50 [7]: 3790 nM
EC50 [4]: 152 nM
Ratio EC50 [5]: 59
EC50 [29]: > 10000 nM
